The record followed here is ChEMBL document CHEMBL4184233, “Design and synthesis of novel dasatinib derivatives as inhibitors of leukemia stem cells” (Bioorg Med Chem Lett, 2018).

Active and inactive are the calls of the source. The rule behind the calls is not given here.

The term IC50 denotes the concentration at which inhibition is half-maximal. A lower IC50 goes with greater potency in that assay.

Data set [1] concerns HL-60. In words: Growth inhibition of human HL60 cells. It is filed as functional, cell-based.
For data set [2], the system named is K562. As to the kind of experiment: Growth inhibition of human K562 cells. It is filed as functional, cell-based.
The subject of data set [3] is KG-1a. In words: Growth inhibition of human KG1a cells. It is filed as functional, cell-based.
Data set [4] is described as follows: Toxicity in Kunming mouse assessed as survival rat at 200 mg/kg, po dosed once for 2 weeks. Conditions: in vivo. It is filed as organism-based. The procedure, abridged:
(§1)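 Single oral dose to mice, then observed for 14 days with survival rate recorded. Doses tested were 200, 500 and 1000 mg/kg. The dasatinib comparator was given at 200 mg/kg only.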

Data set [5] deals with B16-BL6. Conditions: Mus musculus, 8.13 uM.
The test system of data set [6] is MCF7. Conditions: Homo sapiens, 7.5 uM.
Data set [7] deals with B16-BL6. As to the kind of experiment: Inhibition of cell migration of mouse B16-BL6 cells at 1.43 uM incubated for 24 to 48 hrs by cell wound scratch assay. The data set is classed as functional, cell-based. The procedure, abridged: (§2)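 Wound-scratch migration assay in mouse B16BL6 monolayers. Each compound was given at a single concentration for 2 days, and migration was compared with an untreated control group.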

For data set [8], the system named is Mus musculus. As to the kind of experiment: Toxicity in Kunming mouse assessed as survival rat at 500 mg/kg, po dosed once for 2 weeks. It is filed as organism-based. The note with it: in vivo, 336 h. A digest of the protocol: as §1
The test system of data set [9] is MCF7. As to the kind of experiment: Inhibition of colony formation in human MCF7 cells incubated for 10 days by crystal violet staining based plate cloning test. It is filed as functional, cell-based. A digest of the protocol:
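MCF-7 colony formation assay. Cells received low, middle and high concentrations (0.96/1.90/3.80 μM or 0.68/1.35/2.70 μM, depending on compound) for 10 days. Colony counts were compared with an untreated control group, with significance at P < 0.05 and P < 0.01.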

Data set [10] concerns Mus musculus. As to the kind of experiment: Toxicity in Kunming mouse assessed as survival rat at 1000 mg/kg, po dosed once for 2 weeks. It is filed as organism-based. The note with it: in vivo, 336 h. A digest of the protocol:
as §1

Data set [11] has as its system KG-1a. In words: Potency index, ratio of IC50 for dasatinib to IC50 for test compound for growth inhibition of human KG1a cells. It is filed as functional.
Data set [12] concerns B16-BL6. As to the kind of experiment: Inhibition of cell migration of mouse B16-BL6 cells at 0.82 uM incubated for 24 to 48 hrs by cell wound scratch assay. It is filed as functional, cell-based. The procedure, abridged: as §2

On to `Cc1nc(Nc2ncc(-c3nnc(-c4c(C)cccc4Cl)o3)s2)cc(N2CCN(CCN)CC2)n1`, for which the IC50 in data set [1] was determined as 110 nM; in data set [2], 260 nM; in data set [3] it was 680 nM.

On to `Cc1nc(Nc2ncc(-c3cn(-c4c(C)cccc4Cl)nn3)s2)cc(N2CCN(CCN=C=S)CC2)n1`, for which the IC50 was 16.6 nM in [1], 36.5 nM in data set [2] and 320 nM in data set [3].

Turning to `Cc1nc(Nc2ncc(C(=O)Nc3c(C)cccc3Cl)s2)cc(N2CCN(CCO)CC2)n1` [DASATINIB], the survival at 336 h in [4] was 100%. The inhibition entry in data set [5] and in data set [6] was “Active” each time. Further, the IC50 in data set [1] is 0.11 nM; in data set [2] it was 0.069 nM; in [3], 8980 nM.

On to `C=CC(=O)NCCN1CCN(c2cc(Nc3ncc(-c4nnc(-c5c(C)cccc5Cl)o4)s3)nc(C)n2)CC1`, for which the half-inhibitory concentration (IC50) turned out to be 160 nM in [1], 150 nM in data set [2] and 110 nM in [3].

Turning to `Cc1nc(Nc2ncc(C(=O)Nc3c(C)cccc3Cl)s2)cc(N2CCN(CCN=C=S)CC2)n1`, the IC50 in data set [1] was 1.07 nM; in data set [2], 3.77 nM; in data set [3], 1960 nM.

As for `Cc1nc(Nc2ncc(C(=O)Nc3c(C)cccc3Cl)s2)cc(N2CCN(CCN)CC2)n1`, the IC50 amounted to 0.25 nM in [1], 0.72 nM in data set [2] and 25400 nM in data set [3].

Regarding `Cc1nc(Nc2ncc(-c3nnc(-c4c(C)cccc4Cl)o3)s2)cc(N2CCN(CCN=C=S)CC2)n1`, the values for the IC50 in [1], in [2] and in [3] were 1420 nM, 1810 nM and 150 nM, respectively.

On to `Cc1nc(Nc2ncc(C(=O)Nc3c(C)cccc3Cl)s2)cc(N2CCN(CCNC(=O)CCl)CC2)n1`, for which the IC50 in [1] came to 0.86 nM; in data set [2], 1.67 nM; in data set [3] it was 13600 nM.

As to `C=CC(=O)NCCN1CCN(c2cc(Nc3ncc(-c4cn(-c5c(C)cccc5Cl)nn4)s3)nc(C)n2)CC1`, the 50% inhibitory concentration (IC50) in data set [1] is 5.46 nM; in [2], 15.1 nM; in data set [3] it was 250 nM.

On to `Cc1nc(Nc2ncc(-c3cn(-c4c(C)cccc4Cl)nn3)s2)cc(N2CCN(CCNC(=O)CCl)CC2)n1`, for which the half-maximal inhibitory concentration (IC50) in data set [1] turned out to be 9.82 nM; in [2], 17.6 nM; in [3] it was 450 nM.

Consider `Cc1nc(Nc2ncc(-c3nnc(-c4c(C)cccc4Cl)o3)s2)cc(N2CCN(CCO)CC2)n1`, for which the inhibition entry in [7] is “Active”. The survival at 336 h in data set [4] is 100%. In addition, the Activity result in [8] and in [10] was “Non-Toxic” in each case. Also, the inhibition result in data set [9] is “Dose-dependent effect”. The figures for the IC50 in [1], in data set [2] and in [3] were 150 nM, 230 nM and 50 nM, respectively. In addition, the “Ratio IC50” value in [11] is given as 180.

On to `Cc1nc(Nc2ncc(-c3nnc(-c4c(C)cccc4Cl)o3)s2)cc(N2CCN(CCNC(=O)CCl)CC2)n1`, for which the IC50 in data set [1] was found to be 2120 nM; in data set [2] it was 3060 nM; in [3], 9750 nM.

On to `C=CC(=O)NCCN1CCN(c2cc(Nc3ncc(C(=O)Nc4c(C)cccc4Cl)s3)nc(C)n2)CC1`, for which the concentration for half-maximal inhibition (IC50) came out at 0.26 nM in data set [1], 0.039 nM in data set [2] and 12900 nM in [3].

Take `Cc1nc(Nc2ncc(-c3cn(-c4c(C)cccc4Cl)nn3)s2)cc(N2CCN(CCN)CC2)n1`: the 50% inhibitory concentration (IC50) in [1] was 4.08 nM; in data set [2], 11.7 nM; in [3], 2060 nM.

For `Cc1nc(Nc2ncc(-c3cn(-c4c(C)cccc4Cl)nn3)s2)cc(N2CCN(CCO)CC2)n1`, in data set [4], the survival at 336 h turned out to be 100%. In addition, the Activity result in data set [8] and in [10] was “Non-Toxic” throughout. Also, the inhibition result in [9] was “Dose-dependent effect”. Moreover, the half-inhibitory concentration (IC50) in data set [1] was 4.19 nM; in data set [2] it was 14.1 nM; in data set [3], 140 nM. Moreover, in [12], the inhibition entry is “Active”.
